High-throughput results: PubChem, Sanford-Burnham Center for Chemical Genomics
Hits are enriched below; roughly 1.8% of the tested compounds scored in any of these assays.
697 NFkB inh – inhibitors of the PMA/ionomycin-induced NF-kB reporter in 697 B cells. 0.33% of 330,000 active. inhibition, % at 4 µM. 697 B-cell NF-kB luciferase reporter, 16 h; in the data active = inhibition above about 35%
Jurkat NFkB inh – inhibitors of the PMA/ionomycin-induced NF-kB reporter in Jurkat cells; PMA/ionomycin-induced NF-kB luciferase reporter, luminescence; inhibition, % at 4 µM; 0.53% of 330,000 active; in the data active = inhibition above about 50%
XBP1 UPR activ – adaptive UPR (XBP1) activation; 0.33% of 330,000 active; activation, % at 20 µM; CHO-XBP1 luciferase reporter, IRE1-XBP1 UPR activation, luminescence; percent of tunicamycin response, DMSO as zero;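 active = versus positive control, 20 µM dose yields 30% or more activation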;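 note: 100% = tunicamycin at 10 µg/mL and 0% = DMSO only wells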
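assay system = CHO-XBP1 luciferase reporter cells | amount = 1000 cells/well | buffer or medium = F12 plus 10% FBS | compound dosing = single point, 20 µM final compound, 1% DMSO | incubation = 16-18 h cell attachment at 37 °C, then 6 h compound exposure | detection = Steady-Glo luminescence read | controls = tunicamycin 10 µg/mL and vehicle-only wells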
CRFBP-R2 block – CRF-BP/CRF-R2 complex antagonism; HEK293 CRF-R2/CRF-BP, CRF-induced calcium fluorescence; AID 588475; inhibition, % at 11.8 µM; 0.59% of 350,000 active;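 active = inhibition of the ligand-induced calcium signal above about 50% at the single tested concentration, limit read from the data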
CHOP UPR activ – activators of apoptotic arm of unfolded protein response (CHOP); CHO-CHOP luciferase reporter, UPR activation, luminescence; percent of tunicamycin response over DMSO baseline; activation, % at 10 µM; 0.34% of 330,000 active; AID 449763;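 active = at 10 µM dose, activation of 40% or more, normalized to positive control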;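 note: 100% = tunicamycin at 10 µg/mL and 0% = DMSO alone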
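Evaluation: % reporter activation, DMSO baseline versus tunicamycin full activation; System: CHO-CHOP luciferase reporter cell line; Input: 500 cells/well; Incubation: 6 h compound treatment, 37 °C; Measured by: Steady-Glo luciferase luminescence; Dosing: one dose, 10 µM in 0.5% DMSO; Buffer or medium: F12 medium, 10% FBS; Benchmarks: positive tunicamycin 10 µg/mL, negative DMSO alone.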
Starred values were filed as active, the others as inactive; . = no result shown.

SMILES	697 NFkB inh	Jurkat NFkB inh	XBP1 UPR activ	CRFBP-R2 block	CHOP UPR activ
CC(=O)C1=C(C)NC(=S)NC1c1cc([N+](=O)[O-])ccc1O (centres undefined)	-10	4	0	100*	0
C=CCOc1ccc(CNc2ccc3[nH]c(=O)[nH]c3c2)cc1OC	.	.	.	6	.
CCN(CC)S(=O)(=O)c1cccc(C(=O)Nc2ccc3c(c2)OCO3)c1	-24	-71	6	55*	8
c1ccc(-c2cc3nccc(-c4ccccn4)n3n2)cc1	-195	-136	5	60*	4
Cc1ccc(C(=O)NCC(=O)NCc2ccc(Cl)cc2)s1	29	-6	-1	3	0
O=C(NCCCN1CCCC1=O)C(=O)NCC1OCCN1S(=O)(=O)c1cc(F)ccc1F (centres undefined)	.	.	.	1	.
O=[N+]([O-])/C=C/c1cn(Cc2ccccc2)c2ccccc12	-69	-4	-1	-22	0
Cc1ccc(NC(=O)CCn2cc(C(F)(F)F)ccc2=O)cc1	6	4	-2	122*	2
O=[N+]([O-])c1cccc(-c2nc(-c3ccccn3)no2)c1	-113	-126	-3	59*	2
CCOC(=O)c1ccc(NC(=O)c2cccc3c2C(=O)N(CC2CCCO2)C3)cc1 (centres undefined)	-9	9	1	60*	0
N#CCCCc1cc2cc(F)ccc2cn1	21	-23	-2	3	2
O=C(C/C=N\OCc1ccc([N+](=O)[O-])cc1)Nc1ccc(Br)cc1	22	11	3	84*	0
Cc1ccc(S(=O)(=O)c2nnn3c2nc(N2CCCCC2)c2ccccc23)cc1	-10	-5	6	51*	0
COCCN(C(=O)CSc1nnc(-c2ccncc2)n1C)c1c(N)n(CC(C)C)c(=O)[nH]c1=O	.	.	.	19	.
CC(=O)Nc1ccc(NC(=O)CCCN2C(=O)C(c3ccccc3)Oc3cccnc32)cc1 (centres undefined)	.	.	.	7	.
CC1CCCN(C(=S)SCC(=O)c2cc(Br)cc(Br)c2O)C1 (centres undefined)	8	1	3	9	0
COc1ccc(NC(=O)CCCC2CCCCC2)cc1S(=O)(=O)N1CCCCC1	-17	7	-5	64*	-2
COc1ccccc1NS(=O)(=O)c1cc(C(=O)N2CCCC2)ccc1F	7	6	-2	79*	-1
CCCS(=O)(=O)N1CCCC(C(=O)NCCCN(CC)c2cccc(C)c2)C1 (centres undefined)	-3	-17	-8	94*	-4
CC(C)(C)CN1C(N)=NC[C@H]1Cc1ccc(O)cc1	-3	-5	1	14	-2
O=c1[nH]c(SCc2n[nH]c(=S)n2-c2ccccc2)nc2ccccc12	5	-4	-4	-25	-1
COc1ccc(C)c2sc(N(CCCN(C)C)C(=O)c3ccc(S(=O)(=O)N4CCc5ccccc5C4)cc3)nc12	.	.	.	-19	.
Cc1ccccc1Nc1nc(N)nc(COC(=O)c2cccc(S(=O)(=O)N(C)c3ccccc3)c2)n1	-14	11	5	51*	3
CC1(C2CC(=O)c3c(O)ccc(O)c3C2)OCCO1 (centres undefined)	.	.	.	-3	.
COc1cc(OC)c(/C=N/NC(=O)c2ccncc2)cc1Br	14	19	-1	-4	-1
SMILES	697 NFkB inh	Jurkat NFkB inh	XBP1 UPR activ	CRFBP-R2 block	CHOP UPR activ
COc1ccc(NC(=O)c2oc3ccccc3c2NC(=O)C2CC2)c(OC)c1	8	1	0	-3	2
CC(=O)Nc1ccc(OCC[n+]2cccc(C(N)=O)c2)cc1	0	4	2	61*	0
Cc1ccc(OCCNC(=O)CNC(=O)c2ccc(Cl)c([N+](=O)[O-])c2)cc1	10	-12	-3	2	-2
COc1cccc(-c2sc3ccccc3c2-c2ccc(OCCN3CCCC3)cc2)c1	12	4	25	-17	3
COc1ccc(CNC(=O)[C@H](C)NC(=O)C2CCN(S(=O)(=O)c3ccc(F)cc3)CC2)cc1	23	8	-7	82*	-1
CC(=O)/C(C#N)=C1\NC(=O)C(Cc2ccc(F)cc2)S1 (centres undefined)	-41	-9	-1	15	0
CC(=O)Nc1ccc(NC(=O)COc2ccc([N+](=O)[O-])cc2)cc1	13	7	-1	60*	-1
